Active and inactive are the calls of the source.
Tests used:
[1] = target: T1, Fatty-acid amide hydrolase 1 (Rattus norvegicus) (UniProt P97612); assay: Reversible inhibition of rat brain FAAH at 0.2 to 2 uM using [3H]AEA as substrate preincubated for 60 mins followed by 20 fold compound dilution and subsequent substrate addition by liquid scintillation counting analysis
T1 sequence (whole entry): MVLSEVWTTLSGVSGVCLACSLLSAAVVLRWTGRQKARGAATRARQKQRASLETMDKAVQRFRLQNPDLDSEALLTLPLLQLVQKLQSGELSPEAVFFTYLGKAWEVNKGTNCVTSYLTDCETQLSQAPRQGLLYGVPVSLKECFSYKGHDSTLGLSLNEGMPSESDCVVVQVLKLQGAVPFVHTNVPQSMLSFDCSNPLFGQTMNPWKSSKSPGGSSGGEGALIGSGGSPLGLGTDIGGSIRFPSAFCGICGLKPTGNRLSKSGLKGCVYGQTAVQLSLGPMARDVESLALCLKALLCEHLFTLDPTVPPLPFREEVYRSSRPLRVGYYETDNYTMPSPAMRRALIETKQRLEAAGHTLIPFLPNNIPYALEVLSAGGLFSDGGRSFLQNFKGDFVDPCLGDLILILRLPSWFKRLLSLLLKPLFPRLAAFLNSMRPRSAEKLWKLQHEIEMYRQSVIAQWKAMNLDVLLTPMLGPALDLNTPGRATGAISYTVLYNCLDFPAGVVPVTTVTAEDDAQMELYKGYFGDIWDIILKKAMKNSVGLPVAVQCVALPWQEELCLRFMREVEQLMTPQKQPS
How it was run: (§1)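 Rat brain homogenate at 20-fold normal strength was preincubated with vehicle or compound for 60 min, then diluted 20-fold and assayed with [3H]AEA for 10 min at 37 °C. In parallel, compound was added to vehicle-preincubated aliquots at the post-dilution free concentrations and at the undiluted final concentrations. Tritium was counted after charcoal separation.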

[2] = target: T2, Fatty-acid amide hydrolase 1 (Homo sapiens, UniProt O00519); assay: Inhibition of FAAH (unknown origin) expressed in human HeLa cells transfected with empty vector using [3H]AEA as substrate after 2 hrs by liquid scintillation counting analysis; type: cell-based
T2 sequence (O00519 whole entry): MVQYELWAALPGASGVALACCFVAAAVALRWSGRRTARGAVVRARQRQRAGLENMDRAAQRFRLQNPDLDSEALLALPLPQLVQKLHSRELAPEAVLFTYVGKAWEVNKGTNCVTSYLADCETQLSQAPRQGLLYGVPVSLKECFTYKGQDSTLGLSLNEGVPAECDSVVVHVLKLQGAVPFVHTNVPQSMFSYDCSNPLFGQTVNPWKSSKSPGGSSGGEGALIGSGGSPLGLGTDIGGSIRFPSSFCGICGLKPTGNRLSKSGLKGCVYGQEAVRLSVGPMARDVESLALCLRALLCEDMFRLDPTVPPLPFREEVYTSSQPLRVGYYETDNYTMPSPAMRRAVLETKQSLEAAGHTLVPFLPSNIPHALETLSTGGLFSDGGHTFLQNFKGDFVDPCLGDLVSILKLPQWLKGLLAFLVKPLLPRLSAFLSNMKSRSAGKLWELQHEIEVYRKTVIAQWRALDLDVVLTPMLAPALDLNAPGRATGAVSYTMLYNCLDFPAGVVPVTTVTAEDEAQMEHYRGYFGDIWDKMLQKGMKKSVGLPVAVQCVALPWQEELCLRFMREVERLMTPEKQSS

[3] = target: T3, Fatty-acid amide hydrolase 1 (Mus musculus) (UniProt O08914); assay: Inhibition of B6CBAF1/J mouse brain FAAH using [3H]AEA as substrate after 10 mins in presence of N-(3-Chloropyridin-2-yl)-2-(4-((2-(trifluoromethyl)pyridin-4-yl)amino)phenyl)propanamide by Dixon plot analysis
T3 sequence (whole entry): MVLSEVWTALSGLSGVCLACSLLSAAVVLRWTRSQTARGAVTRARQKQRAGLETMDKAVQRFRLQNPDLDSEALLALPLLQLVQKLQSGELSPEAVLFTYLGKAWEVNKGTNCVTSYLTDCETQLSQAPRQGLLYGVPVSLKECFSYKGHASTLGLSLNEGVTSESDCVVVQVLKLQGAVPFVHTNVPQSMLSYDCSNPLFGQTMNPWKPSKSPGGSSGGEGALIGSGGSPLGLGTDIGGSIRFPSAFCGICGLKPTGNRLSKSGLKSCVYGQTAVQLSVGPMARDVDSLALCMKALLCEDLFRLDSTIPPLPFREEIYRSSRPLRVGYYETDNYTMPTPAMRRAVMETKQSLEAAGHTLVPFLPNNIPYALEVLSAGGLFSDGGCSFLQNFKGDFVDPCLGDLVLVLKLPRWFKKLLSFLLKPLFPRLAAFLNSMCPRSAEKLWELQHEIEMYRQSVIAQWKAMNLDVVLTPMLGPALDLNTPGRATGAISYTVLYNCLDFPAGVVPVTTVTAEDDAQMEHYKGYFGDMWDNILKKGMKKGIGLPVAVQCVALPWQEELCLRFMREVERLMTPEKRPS
How it was run: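 Kinetic study in brain homogenate from male B6CBAF1/J mice (0.3 µg protein per assay). [3H]AEA hydrolysis ran for 10 min at 37 °C in Tris-EDTA buffer, pH 7.4, with the AEA:fatty acid-free BSA ratio held at 1:~4.5. Products were separated on charcoal and counted by scintillation. Competitive, mixed-type and non-competitive fits were compared by Akaike's criterion.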

[4] = target: T1, Fatty-acid amide hydrolase 1 (Rattus norvegicus); assay: Inhibition of rat brain FAAH using [3H]AEA as substrate after 10 mins in presence of N-(3-Chloropyridin-2-yl)-2-(4-((2-(trifluoromethyl)pyridin-4-yl)amino)phenyl)propanamide by liquid scintillation counting analysis
How it was run: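 Rat (Wistar or Sprague-Dawley) brain homogenate without cerebella, washed and pre-incubated 15 min at 37 °C to clear endogenous substrate. Compound (in ethanol or DMSO) was mixed with 1 µg protein on ice in 10 mM Tris-HCl, 1 mM EDTA, pH 7.4. Reaction used 0.5 µM [3H]AEA with fatty acid-free BSA for 10 min at 37 °C. It was stopped with charcoal/HCl, and supernatant tritium was counted. ≥5 half-log concentrations, ≥3 experiments; maximum inhibition = 100 − fitted bottom.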

[5] = target: T1, Fatty-acid amide hydrolase 1 (Rattus norvegicus); assay: Reversible inhibition of rat brain FAAH at 0.2 to 2 uM using [3H]AEA as substrate preincubated for 60 mins followed by substrate addition by liquid scintillation counting analysis; how it was run: as §1

Cc1cccnc1NC(=O)C(C)c1ccc(Nc2ccnc(C(F)(F)F)c2)cc1 (stereo not given)
inhibition [1]: Active | IC50 [2]: 2.5 µM | inhibition [3]: Active | inhibition [4]: Active | inhibition [5]: Active

Source: ChEMBL document CHEMBL4138113, “Novel propanamides as fatty acid amide hydrolase inhibitors” (Eur J Med Chem, 2017)
